Where a SMILES comes first, the peptide text is derived from it. The star is where a group is joined. AspNHSO2(5'-O-Ado) = Nc1ncnc2c1ncn2[C@@H]1O[C@H](COS(=O)(=O)NC(=O)[C@H](CC(=O)O)N*)[C@@H](O)[C@H]1O
Key:
Type in all cases: functional
Staphylococcus aureus [1] = assay: Antibacterial activity against Staphylococcus aureus ATCC 25923 at 30 nmol after 16 to 20 hrs
Method in brief: (§1)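 Agar overlay diffusion assay: soft Mueller–Hinton agar (0.75% agar) seeded with bacteria poured over Mueller–Hinton agar (1.5% agar). Once set, 5 µL drops of compound in milliQ water were applied (30 nmol per drop, or 1.2 nmol for the reference compound) and allowed to dry. Plates were incubated at 37 °C for 16–20 h. Inhibition zone area was read in mm², triplicate per compound–dose.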

Enterococcus faecalis [2] = assay: Antibacterial activity against Enterococcus faecalis ATCC 29212 at 30 nmol after 16 to 20 hrs; method in brief: as §1
Escherichia coli [3] = assay: Antibacterial activity against wild type Escherichia coli at 30 nmol after 16 to 20 hrs; method in brief: as §1
Escherichia coli [4] = assay: Antibacterial activity against Escherichia coli delta ABN mutant lacking peptidase A, B, N at 30 nmol after 16 to 20 hrs
Method in brief: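 Agar diffusion test. A soft Mueller–Hinton agar lawn (0.75% agar) seeded with bacteria was poured over Mueller–Hinton agar (1.5% agar). Once the agar set, 5 µL drops of compound in milliQ water (30 nmol per drop) were applied and left to dry. Plates were incubated at 37 °C for 16–20 h. Inhibition zone area was recorded in mm² as mean ± SD of triplicates.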

Staphylococcus aureus [5] = assay: Antibacterial activity against Staphylococcus aureus ATCC 25923 at 1.2 nmol after 16 to 20 hrs; method in brief: as §1
Enterococcus faecalis [6] = assay: Antibacterial activity against Enterococcus faecalis ATCC 29212 at 1.2 nmol after 16 to 20 hrs; method in brief: as §1
Escherichia coli [7] = assay: Antibacterial activity against wild type Escherichia coli at 1.2 nmol after 16 to 20 hrs; method in brief: as §1

CSCC[C@H](N)C(=O)N[C@@H](Cc1c[nH]c2ccccc12)C(=O)NS(=O)(=O)OC[C@H]1O[C@@H](n2cnc3c(N)ncnc32)[C@H](O)[C@@H]1O
inhibition zone (IZ) (Staphylococcus aureus [1]): 0 mm2
inhibition zone (IZ) (Enterococcus faecalis [2]): 0 mm2
inhibition zone (IZ) (Escherichia coli [3]): 0 mm2

C[C@H](N)C(=O)N[C@@H](Cc1c[nH]c2ccccc12)C(=O)NS(=O)(=O)OC[C@H]1O[C@@H](n2cnc3c(N)ncnc32)[C@H](O)[C@@H]1O
inhibition zone (IZ) (Staphylococcus aureus [1]): 0 mm2
inhibition zone (IZ) (Enterococcus faecalis [2]): 0 mm2
inhibition zone (IZ) (Escherichia coli [3]): 0 mm2

Nc1ncnc2c1ncn2[C@@H]1O[C@H](COS(=O)(=O)NC(=O)[C@H](Cc2c[nH]c3ccccc23)NC(=O)[C@@H]2CCCN2)[C@@H](O)[C@H]1O
inhibition zone (IZ) (Staphylococcus aureus [1]): 0 mm2
inhibition zone (IZ) (Enterococcus faecalis [2]): 0 mm2
inhibition zone (IZ) (Escherichia coli [3]): 0 mm2

CC(C)C[C@H](NC(=O)[C@H](C)N)C(=O)NS(=O)(=O)OC[C@H]1O[C@@H](n2cnc3c(N)ncnc32)[C@H](O)[C@@H]1O
inhibition zone (IZ) (Staphylococcus aureus [1]): 0 mm2
inhibition zone (IZ) (Enterococcus faecalis [2]): 24.2 mm2
inhibition zone (IZ) (Escherichia coli [3]): 0 mm2

Nc1ncnc2c1ncn2[C@@H]1O[C@H](COS(=O)(=O)NC(=O)[C@@H](N)CC(=O)O)[C@@H](O)[C@H]1O
inhibition zone (IZ) (Staphylococcus aureus [1]): 0 mm2
inhibition zone (IZ) (Enterococcus faecalis [2]): 21.3 mm2
inhibition zone (IZ) (Escherichia coli [3]): 26.8 mm2
inhibition zone (IZ) (Escherichia coli [4]): 28.3 mm2

CSCC[C@H](NC(=O)[C@H](C)N)C(=O)NS(=O)(=O)OC[C@H]1O[C@@H](n2cnc3c(N)ncnc32)[C@H](O)[C@@H]1O
inhibition zone (IZ) (Staphylococcus aureus [1]): 0 mm2
inhibition zone (IZ) (Enterococcus faecalis [2]): 0 mm2
inhibition zone (IZ) (Escherichia coli [3]): 0 mm2

CSCC[C@H](N)C(=O)NS(=O)(=O)OC[C@H]1O[C@@H](n2cnc3c(N)ncnc32)[C@H](O)[C@@H]1O
inhibition zone (IZ) (Staphylococcus aureus [1]): 18.7 mm2
inhibition zone (IZ) (Enterococcus faecalis [2]): 0 mm2
inhibition zone (IZ) (Escherichia coli [3]): 26.8 mm2
inhibition zone (IZ) (Escherichia coli [4]): 40.4 mm2

Nc1ncnc2c1ncn2[C@@H]1O[C@H](COS(=O)(=O)NC(=O)[C@@H](N)Cc2c[nH]c3ccccc23)[C@@H](O)[C@H]1O
inhibition zone (IZ) (Staphylococcus aureus [1]): 0 mm2
inhibition zone (IZ) (Enterococcus faecalis [2]): 0 mm2
inhibition zone (IZ) (Escherichia coli [3]): 0 mm2

CSCC[C@H](N)C(=O)N[C@@H](C)C(=O)NS(=O)(=O)OC[C@H]1O[C@@H](n2cnc3c(N)ncnc32)[C@H](O)[C@@H]1O
inhibition zone (IZ) (Staphylococcus aureus [1]): 59 mm2
inhibition zone (IZ) (Enterococcus faecalis [2]): 76.1 mm2
inhibition zone (IZ) (Escherichia coli [3]): 26.8 mm2
inhibition zone (IZ) (Escherichia coli [4]): 0 mm2

CSCC[C@H](N)C(=O)N[C@@H](CC(C)C)C(=O)NS(=O)(=O)OC[C@H]1O[C@@H](n2cnc3c(N)ncnc32)[C@H](O)[C@@H]1O
inhibition zone (IZ) (Staphylococcus aureus [1]): 0 mm2
inhibition zone (IZ) (Enterococcus faecalis [2]): 33.3 mm2
inhibition zone (IZ) (Escherichia coli [3]): 0 mm2

CC(C)C[C@H](NC(=O)[C@@H](N)CCCCN)C(=O)NS(=O)(=O)OC[C@H]1O[C@@H](n2cnc3c(N)ncnc32)[C@H](O)[C@@H]1O
inhibition zone (IZ) (Staphylococcus aureus [1]): 0 mm2
inhibition zone (IZ) (Enterococcus faecalis [2]): 0 mm2
inhibition zone (IZ) (Escherichia coli [3]): 0 mm2

CSCC[C@H](NC(=O)[C@@H]1CCCN1)C(=O)NS(=O)(=O)OC[C@H]1O[C@@H](n2cnc3c(N)ncnc32)[C@H](O)[C@@H]1O
inhibition zone (IZ) (Staphylococcus aureus [1]): 0 mm2
inhibition zone (IZ) (Enterococcus faecalis [2]): 0 mm2
inhibition zone (IZ) (Escherichia coli [3]): 0 mm2

C[C@H](N)C(=O)N[C@@H](C)C(=O)NS(=O)(=O)OC[C@H]1O[C@@H](n2cnc3c(N)ncnc32)[C@H](O)[C@@H]1O
inhibition zone (IZ) (Staphylococcus aureus [1]): 0 mm2
inhibition zone (IZ) (Enterococcus faecalis [2]): 56.9 mm2
inhibition zone (IZ) (Escherichia coli [3]): 25.3 mm2
inhibition zone (IZ) (Escherichia coli [4]): 0 mm2

CSCC[C@H](NC(=O)[C@@H](N)CCSC)C(=O)NS(=O)(=O)OC[C@H]1O[C@@H](n2cnc3c(N)ncnc32)[C@H](O)[C@@H]1O
inhibition zone (IZ) (Staphylococcus aureus [1]): 0 mm2
inhibition zone (IZ) (Enterococcus faecalis [2]): 83.9 mm2
inhibition zone (IZ) (Escherichia coli [3]): 0 mm2

Nc1ncnc2c1ncn2[C@@H]1O[C@H](COS(=O)(=O)NC(=O)[C@H](Cc2ccccc2)NC(=O)[C@@H](N)Cc2ccccc2)[C@@H](O)[C@H]1O
inhibition zone (IZ) (Staphylococcus aureus [1]): 0 mm2
inhibition zone (IZ) (Enterococcus faecalis [2]): 26.8 mm2
inhibition zone (IZ) (Escherichia coli [3]): 18.4 mm2
inhibition zone (IZ) (Escherichia coli [4]): 19.6 mm2

NCCCC[C@H](N)C(=O)N[C@@H](Cc1c[nH]c2ccccc12)C(=O)NS(=O)(=O)OC[C@H]1O[C@@H](n2cnc3c(N)ncnc32)[C@H](O)[C@@H]1O
inhibition zone (IZ) (Staphylococcus aureus [1]): 0 mm2
inhibition zone (IZ) (Enterococcus faecalis [2]): 0 mm2
inhibition zone (IZ) (Escherichia coli [3]): 0 mm2

CC(C)C[C@H](NC(=O)[C@@H](N)CCC(=O)O)C(=O)NS(=O)(=O)OC[C@H]1O[C@@H](n2cnc3c(N)ncnc32)[C@H](O)[C@@H]1O
inhibition zone (IZ) (Staphylococcus aureus [1]): 0 mm2
inhibition zone (IZ) (Enterococcus faecalis [2]): 0 mm2
inhibition zone (IZ) (Escherichia coli [3]): 0 mm2

CSCC[C@H](N)C(=O)N[C@@H](CC(=O)O)C(=O)NS(=O)(=O)OC[C@H]1O[C@@H](n2cnc3c(N)ncnc32)[C@H](O)[C@@H]1O
inhibition zone (IZ) (Staphylococcus aureus [1]): 0 mm2
inhibition zone (IZ) (Enterococcus faecalis [2]): 63.7 mm2
inhibition zone (IZ) (Escherichia coli [3]): 12.6 mm2
inhibition zone (IZ) (Escherichia coli [4]): 31.5 mm2

CC(C)C[C@H](NC(=O)[C@@H]1CCCN1)C(=O)NS(=O)(=O)OC[C@H]1O[C@@H](n2cnc3c(N)ncnc32)[C@H](O)[C@@H]1O
inhibition zone (IZ) (Staphylococcus aureus [1]): 0 mm2
inhibition zone (IZ) (Enterococcus faecalis [2]): 0 mm2
inhibition zone (IZ) (Escherichia coli [3]): 0 mm2

C[C@H](NC(=O)[C@@H]1CCCN1)C(=O)NS(=O)(=O)OC[C@H]1O[C@@H](n2cnc3c(N)ncnc32)[C@H](O)[C@@H]1O
inhibition zone (IZ) (Staphylococcus aureus [1]): 0 mm2
inhibition zone (IZ) (Enterococcus faecalis [2]): 0 mm2
inhibition zone (IZ) (Escherichia coli [3]): 18.4 mm2
inhibition zone (IZ) (Escherichia coli [4]): 0 mm2

CSCC[C@H](N)C(=O)N[C@@H](CCCNC(=N)N)C(=O)N[C@H](C(=O)NCC(=O)N[C@@H](CC(N)=O)C(=O)N[C@@H](C)C(=O)N[C@@H](CC(=O)O)C(=O)NS(=O)(=O)OC[C@H]1O[C@@H](n2cnc3c(N)ncnc32)[C@H](O)[C@@H]1O)[C@@H](C)O (H-MRTGNA-{AspNHSO2(5'-O-Ado)})
inhibition zone (IZ) (Staphylococcus aureus [5]): 0 mm2
inhibition zone (IZ) (Enterococcus faecalis [6]): 0 mm2
inhibition zone (IZ) (Escherichia coli [7]): 46.7 mm2

C[C@H](N)C(=O)NS(=O)(=O)OC[C@H]1O[C@@H](n2cnc3c(N)ncnc32)[C@H](O)[C@@H]1O [ALASA]
inhibition zone (IZ) (Staphylococcus aureus [1]): 35 mm2
inhibition zone (IZ) (Enterococcus faecalis [2]): 44.7 mm2
inhibition zone (IZ) (Escherichia coli [3]): 46.3 mm2
inhibition zone (IZ) (Escherichia coli [4]): 42.3 mm2

CC(C)C[C@H](N)C(=O)NS(=O)(=O)OC[C@H]1O[C@@H](n2cnc3c(N)ncnc32)[C@H](O)[C@@H]1O [LEUSA]
inhibition zone (IZ) (Staphylococcus aureus [1]): 0 mm2
inhibition zone (IZ) (Enterococcus faecalis [2]): 26.9 mm2
inhibition zone (IZ) (Escherichia coli [3]): 25.4 mm2
inhibition zone (IZ) (Escherichia coli [4]): 66 mm2

C/C(=C\C(=O)OCCCCCCCCC(=O)O)C[C@@H]1OC[C@H](C[C@@H]2O[C@H]2[C@@H](C)[C@H](C)O)[C@@H](O)[C@H]1O [MUPIROCIN]
inhibition zone (IZ) (Staphylococcus aureus [1]): >490.93 mm2
inhibition zone (IZ) (Enterococcus faecalis [2]): 89.4 mm2
inhibition zone (IZ) (Escherichia coli [3]): 38.5 mm2
inhibition zone (IZ) (Escherichia coli [4]): 52.7 mm2

Nc1ncnc2c1ncn2[C@@H]1O[C@H](COS(=O)(=O)NC(=O)[C@@H](N)Cc2ccccc2)[C@@H](O)[C@H]1O [PHESA]
inhibition zone (IZ) (Staphylococcus aureus [1]): 0 mm2
inhibition zone (IZ) (Enterococcus faecalis [2]): 40.4 mm2
inhibition zone (IZ) (Escherichia coli [3]): 38.5 mm2
inhibition zone (IZ) (Escherichia coli [4]): 52.7 mm2
